Activity calls are given as the source filed them. No cut-off for these calls is given here.

The target of assay [1] is T1, DNA topoisomerase 1 (Homo sapiens) (UniProt P11387).
T1 sequence (whole entry): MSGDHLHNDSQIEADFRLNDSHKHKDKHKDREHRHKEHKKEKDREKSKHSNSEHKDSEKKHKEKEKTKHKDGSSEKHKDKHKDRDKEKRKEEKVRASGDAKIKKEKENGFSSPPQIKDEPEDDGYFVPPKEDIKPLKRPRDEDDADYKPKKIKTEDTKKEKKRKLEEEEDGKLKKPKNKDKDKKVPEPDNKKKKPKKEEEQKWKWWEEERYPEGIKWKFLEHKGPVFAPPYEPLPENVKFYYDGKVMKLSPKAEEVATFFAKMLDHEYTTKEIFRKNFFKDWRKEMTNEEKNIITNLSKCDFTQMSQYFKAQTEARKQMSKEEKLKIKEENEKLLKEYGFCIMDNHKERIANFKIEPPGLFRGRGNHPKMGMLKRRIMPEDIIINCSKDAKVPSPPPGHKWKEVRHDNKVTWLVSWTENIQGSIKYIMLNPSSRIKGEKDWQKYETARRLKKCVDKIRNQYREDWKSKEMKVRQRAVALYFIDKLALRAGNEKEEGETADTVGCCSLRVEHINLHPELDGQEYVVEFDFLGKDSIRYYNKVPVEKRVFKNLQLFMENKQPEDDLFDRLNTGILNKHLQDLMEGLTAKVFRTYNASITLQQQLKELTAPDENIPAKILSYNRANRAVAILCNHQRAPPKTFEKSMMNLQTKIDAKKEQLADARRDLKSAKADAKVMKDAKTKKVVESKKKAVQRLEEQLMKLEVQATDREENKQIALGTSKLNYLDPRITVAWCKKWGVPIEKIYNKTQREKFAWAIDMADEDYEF
The experiment in a line: Inhibition of human recombinant topoisomerase 1-mediated relaxation of supercoiled pUC18 plasmid DNA in human MCF7 cells nuclear extracts at 100 uM after 30 mins by ethidium bromide staining based gel electrophoresis analysis. In kind it is cell-free. In short, it runs like this:
(§1)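 Topo I activity came from MCF-7 nuclear extract (0.3 µL) acting on 250 ng supercoiled pUC18. Buffer: 10 mM Tris/HCl pH 7.9, 50 mM KCl, 10 mM MgCl2, 0.5 mM DTT, 0.5 mM EDTA, 0.03 mg/mL BSA, no ATP. Incubation 30 min at 37 °C. Stopped with SDS, then proteinase K digest. Run on 1% agarose TAE gel and stained with ethidium bromide afterward. Scored as lowest inhibiting concentration from 10, 30, 50 or 100 µM.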

Assay [2] can be described thus: Growth inhibition of human GXF251L cells after 72 hrs by SRB assay. It counts as functional. The note with it: GXF 251L. The method in brief: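 GXF251L gastric xenograft-derived cells in RPMI-1640 with 10% FCS were seeded at 6000 cells/well and grown 24 h. They were then exposed 72 h in serum-containing medium with 1% DMSO final. Cells were fixed with TCA for 1 h at 4 °C and stained with 0.4% SRB. Dye was dissolved in 10 mM Tris pH 10.5 and read at 570 nm. IC50 vs DMSO control; three independent experiments.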
For orientation: Sulforhodamine B stains cellular protein and so reports cell mass.

Assay [3] deals with DNA topoisomerase 2-beta (Homo sapiens) (UniProt Q02880). In words: Inhibition of human recombinant topoisomerase 2beta-mediated decatenation of kDNA at 30 uM after 60 mins by ethidium bromide staining based gel electrophoresis analysis. In short, it runs like this: (§2)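 Recombinant human topo IIα or IIβ (40 ng) was incubated with 200 ng Crithidia kDNA. Buffer: 50 mM Tris/HCl pH 7.9, 120 mM KCl, 10 mM MgCl2, 1 mM ATP, 0.5 mM DTT, 0.5 mM EDTA, 0.03 mg/mL BSA. Incubation 60 min at 37 °C. Stopped with proteinase K/SDS, digested 30 min, run on 1% agarose and stained with ethidium bromide. Decatenated minicircle signal as T/C% vs DMSO; three experiments.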

Assay [4] concerns the target DNA topoisomerase 2-alpha (Homo sapiens) (UniProt P11388). In words: Inhibition of human recombinant topoisomerase 2alpha-mediated decatenation of kDNA at 50 uM after 60 mins by ethidium bromide staining based gel electrophoresis analysis. The method in brief:
as §2

In assay [5] the target is T1, DNA topoisomerase 1 (Homo sapiens). In words: Inhibition of human recombinant topoisomerase 1-mediated relaxation of supercoiled pUC18 plasmid DNA in human MCF7 cells nuclear extracts at 10 uM after 30 mins by ethidium bromide staining based gel electrophoresis analysis. In kind it is cell-free. In short, it runs like this:
as §1

Assay [6] shares this target. In words: Stabilization of topoisomerase 1/DNA complex in human A431 cells. In kind it is cell-based. Conditions: A-431. The method in brief: (§3)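 A431 cells were grown 72 h, then treated 1 h serum-free (10–100 µM; 1% DMSO control). Cells were lysed in sarkosyl TE buffer, and lysate was spun on a CsCl step gradient at 100,000 × g for 24 h at 20 °C. Fractions were measured by A260 and slot-blotted. Topo I, IIα or IIβ was immunodetected by chemiluminescence and expressed as T/C% per DNA content. Three experiments.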

Assay [7] has as its target DNA topoisomerase 2-beta (Homo sapiens) (UniProt Q02880). The experiment in a line: Inhibition of topoisomerase 2beta in human A431 cells assessed as DNA peak fractions level after 1 hr by ICE assay. It counts as cell-based. The note with it: A-431. In short, it runs like this:
as §3

Assay [8] addresses DNA topoisomerase 2-alpha (Homo sapiens) (UniProt P11388). In words: Inhibition of topoisomerase 2alpha in human A431 cells assessed as DNA peak fractions level after 1 hr by ICE assay. Conditions: A-431. In kind it is cell-based. The method in brief:
as §3

Assay [9] concerns the target DNA topoisomerase 2-beta (Homo sapiens) (UniProt Q02880). In words: Inhibition of human recombinant topoisomerase 2beta-mediated decatenation of kDNA at 100 uM after 60 mins by ethidium bromide staining based gel electrophoresis analysis. The method in brief: as §2
Assay [10] addresses DNA topoisomerase 2-alpha (Homo sapiens) (UniProt P11388). In words: Inhibition of human recombinant topoisomerase 2alpha-mediated decatenation of kDNA at 100 uM after 60 mins by ethidium bromide staining based gel electrophoresis analysis. In short, it runs like this: as §2
Assay [11] has as its target T1, DNA topoisomerase 1 (Homo sapiens). The experiment in a line: Inhibition of human recombinant topoisomerase 1-mediated relaxation of supercoiled pUC18 plasmid DNA in human MCF7 cells nuclear extracts at 50 uM after 30 mins by ethidium bromide staining based gel electrophoresis analysis. In kind it is cell-free. In short, it runs like this: as §1
Assay [12] concerns the target DNA topoisomerase 2-beta (Homo sapiens) (UniProt Q02880). The experiment in a line: Inhibition of human recombinant topoisomerase 2beta-mediated decatenation of kDNA up to 50 uM after 60 mins by ethidium bromide staining based gel electrophoresis analysis. The method in brief:
as §2

Assay [13] concerns the target DNA topoisomerase 2-alpha (Homo sapiens) (UniProt P11388). The experiment in a line: Inhibition of human recombinant topoisomerase 2alpha-mediated decatenation of kDNA up to 50 uM after 60 mins by ethidium bromide staining based gel electrophoresis analysis. In short, it runs like this: as §2

Chain of DNA topoisomerase 2-beta (Homo sapiens) (Q02880 whole entry): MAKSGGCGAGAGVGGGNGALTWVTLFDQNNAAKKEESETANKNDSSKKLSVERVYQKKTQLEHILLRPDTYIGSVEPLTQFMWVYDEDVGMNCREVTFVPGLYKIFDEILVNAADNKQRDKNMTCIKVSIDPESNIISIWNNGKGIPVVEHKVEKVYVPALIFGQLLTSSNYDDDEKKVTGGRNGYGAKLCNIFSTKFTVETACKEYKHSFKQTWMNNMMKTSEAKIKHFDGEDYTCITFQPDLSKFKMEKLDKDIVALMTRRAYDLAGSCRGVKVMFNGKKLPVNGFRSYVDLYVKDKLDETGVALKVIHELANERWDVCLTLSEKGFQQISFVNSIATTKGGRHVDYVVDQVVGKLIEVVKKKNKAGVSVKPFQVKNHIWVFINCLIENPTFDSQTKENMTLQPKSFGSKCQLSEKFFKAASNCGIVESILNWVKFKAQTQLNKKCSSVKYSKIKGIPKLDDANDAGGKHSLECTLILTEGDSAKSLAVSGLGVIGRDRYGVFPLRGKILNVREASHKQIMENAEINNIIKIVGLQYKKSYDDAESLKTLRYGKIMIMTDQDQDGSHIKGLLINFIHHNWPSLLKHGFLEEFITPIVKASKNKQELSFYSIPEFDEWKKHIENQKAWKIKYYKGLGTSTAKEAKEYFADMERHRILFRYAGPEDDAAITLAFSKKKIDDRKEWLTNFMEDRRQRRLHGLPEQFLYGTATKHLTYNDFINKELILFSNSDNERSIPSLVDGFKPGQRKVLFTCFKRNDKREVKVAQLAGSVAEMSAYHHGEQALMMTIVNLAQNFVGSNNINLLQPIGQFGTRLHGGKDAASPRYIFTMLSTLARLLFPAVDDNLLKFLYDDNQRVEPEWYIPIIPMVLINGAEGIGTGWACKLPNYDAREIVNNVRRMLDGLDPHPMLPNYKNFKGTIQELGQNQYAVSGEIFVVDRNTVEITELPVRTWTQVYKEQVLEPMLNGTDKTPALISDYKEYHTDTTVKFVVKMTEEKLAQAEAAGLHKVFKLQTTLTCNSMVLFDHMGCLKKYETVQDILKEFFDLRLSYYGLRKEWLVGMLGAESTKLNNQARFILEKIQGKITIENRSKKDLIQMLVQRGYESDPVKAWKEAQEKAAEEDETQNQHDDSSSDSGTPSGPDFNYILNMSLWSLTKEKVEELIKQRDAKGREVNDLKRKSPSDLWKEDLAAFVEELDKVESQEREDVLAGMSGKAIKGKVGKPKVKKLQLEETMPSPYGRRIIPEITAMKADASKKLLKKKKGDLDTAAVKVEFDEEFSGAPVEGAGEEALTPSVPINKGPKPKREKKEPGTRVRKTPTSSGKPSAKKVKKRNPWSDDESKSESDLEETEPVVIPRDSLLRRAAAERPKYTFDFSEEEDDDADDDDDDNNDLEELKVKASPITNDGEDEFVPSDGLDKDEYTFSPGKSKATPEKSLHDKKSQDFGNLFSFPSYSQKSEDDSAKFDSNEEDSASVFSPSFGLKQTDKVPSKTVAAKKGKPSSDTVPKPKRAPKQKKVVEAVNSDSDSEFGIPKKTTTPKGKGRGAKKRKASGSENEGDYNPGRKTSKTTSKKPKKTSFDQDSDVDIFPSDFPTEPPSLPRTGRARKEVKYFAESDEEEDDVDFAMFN
Chain of DNA topoisomerase 2-alpha (Homo sapiens) (P11388 whole entry): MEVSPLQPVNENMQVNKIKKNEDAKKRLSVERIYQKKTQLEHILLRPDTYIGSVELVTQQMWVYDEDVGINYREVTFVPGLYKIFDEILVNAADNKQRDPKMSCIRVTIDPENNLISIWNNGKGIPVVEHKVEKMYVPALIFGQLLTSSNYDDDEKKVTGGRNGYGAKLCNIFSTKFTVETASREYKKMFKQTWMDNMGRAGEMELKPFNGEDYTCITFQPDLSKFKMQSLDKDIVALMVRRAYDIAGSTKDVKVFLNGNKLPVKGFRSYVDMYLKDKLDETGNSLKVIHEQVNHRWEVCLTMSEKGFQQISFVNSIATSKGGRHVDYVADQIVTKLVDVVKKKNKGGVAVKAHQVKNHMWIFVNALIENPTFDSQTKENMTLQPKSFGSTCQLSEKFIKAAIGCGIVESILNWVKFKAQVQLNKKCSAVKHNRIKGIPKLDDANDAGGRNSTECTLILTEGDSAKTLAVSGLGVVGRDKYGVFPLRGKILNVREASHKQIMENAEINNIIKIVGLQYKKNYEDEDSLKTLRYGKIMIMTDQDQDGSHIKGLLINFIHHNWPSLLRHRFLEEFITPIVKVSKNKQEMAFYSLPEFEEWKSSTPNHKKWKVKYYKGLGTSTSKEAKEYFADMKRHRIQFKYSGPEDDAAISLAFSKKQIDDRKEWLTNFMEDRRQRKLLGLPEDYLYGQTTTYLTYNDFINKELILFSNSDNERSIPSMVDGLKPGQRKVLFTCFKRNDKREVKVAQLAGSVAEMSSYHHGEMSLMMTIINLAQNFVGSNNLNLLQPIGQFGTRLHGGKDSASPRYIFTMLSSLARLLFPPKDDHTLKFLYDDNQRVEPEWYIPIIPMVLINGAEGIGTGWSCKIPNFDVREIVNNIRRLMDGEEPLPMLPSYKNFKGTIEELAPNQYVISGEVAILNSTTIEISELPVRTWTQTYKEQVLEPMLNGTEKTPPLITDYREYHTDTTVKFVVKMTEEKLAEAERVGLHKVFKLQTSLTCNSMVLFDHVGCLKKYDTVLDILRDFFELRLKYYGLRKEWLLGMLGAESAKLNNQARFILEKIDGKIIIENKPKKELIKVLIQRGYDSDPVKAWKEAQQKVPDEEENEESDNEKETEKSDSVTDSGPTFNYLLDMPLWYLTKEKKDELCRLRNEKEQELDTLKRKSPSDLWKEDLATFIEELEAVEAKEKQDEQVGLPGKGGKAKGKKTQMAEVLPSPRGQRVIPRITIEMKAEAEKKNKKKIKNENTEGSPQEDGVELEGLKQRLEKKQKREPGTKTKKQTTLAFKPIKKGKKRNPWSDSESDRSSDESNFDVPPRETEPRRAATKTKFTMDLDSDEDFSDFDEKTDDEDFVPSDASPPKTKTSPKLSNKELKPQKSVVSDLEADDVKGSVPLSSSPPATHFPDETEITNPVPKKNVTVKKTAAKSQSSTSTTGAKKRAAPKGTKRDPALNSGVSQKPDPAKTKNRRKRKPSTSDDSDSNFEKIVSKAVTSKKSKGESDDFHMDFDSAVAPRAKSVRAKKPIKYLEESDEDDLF

As a reminder, the IC50 is the concentration that inhibits the measured activity by half. A higher IC50 goes with weaker potency. As to `COc1cc2cnc3ccc(O)cc3c2cc1OC`, in [1], the inhibition entry is “inactive”. This compound yielded a half-maximal inhibitory concentration (IC50) in [2] of 26 µM.
For the compound `Oc1cc2c3c(c1)c1cc4c(cc1c[n+]3CC2)OCO4` [LYCOBETAINE], the inhibition entry in assay [3], in assay [4] and in assay [5] was “Active” in each case. Besides, the IC50 in assay [2] came out at 3.2 µM. Moreover, the result in assay [6] was inactive. In addition, the inhibition result in assay [7] and in assay [8] was “Dose-dependent effect” in each case.
For the compound `COc1ccc2c(c1)c1cc3c(cc1c[n+]2C)OCO3`, the inhibition entry in assay [3], in assay [4] and in assay [5] was “Active” in each case. This compound came in with a 50% inhibitory concentration (IC50) in [2] of 0.9 µM.
As to `COc1ccc2c(c1)c[n+](C)c1ccc(O)cc21`, the inhibition result in assay [9] and in assay [10] was “inactive” each time. In addition, the inhibition entry in assay [5] is “Active”. In [2], this compound registered a half-inhibitory concentration (IC50) of 5.4 µM.
In the case of `COc1cc2c[n+](C)c3ccc(O)cc3c2cc1OC`, the inhibition result in assay [9] and in [10] was “inactive” each time. In addition, in assay [11], the inhibition entry was “Active”. This compound showed an IC50 in assay [2] of 18.8 µM.
For the compound `C[n+]1cc2cc3c(cc2c2cc(O)ccc21)OCO3`, the inhibition entry in [3], in [4] and in assay [5] was “Active” throughout. The compound further yielded an IC50 in [2] of 1.6 µM.
Take `COc1ccc2c[n+](C)c3ccc(O)cc3c2c1`: the inhibition entry in [12], in assay [13] and in [1] was “inactive” throughout. In [2], this compound yielded an IC50 of 8.4 µM.
Regarding `COc1ccc2c(c1)c1cc(OC)c(OC)cc1c[n+]2C`, the inhibition entry in [10] and in assay [5] was “Active” in each case. Besides, the 50% inhibitory concentration (IC50) in [2] came out at 7.8 µM.
Turning to `COc1ccc2c(cnc3ccc(O)cc32)c1`, the inhibition entry in assay [1] is “inactive”. For the same compound, the IC50 in assay [2] is above 50 µM.
With `C[n+]1cc2cc3c(cc2c2ccccc21)OCO3`, the inhibition result in assay [12] and in assay [13] was “inactive” each time. In addition, the inhibition entry in [5] is “Active”. For the same compound, the IC50 in assay [2] stood at 1.9 µM.
Consider `COc1ccc2ncc3cc(OC)c(OC)cc3c2c1`, for which the inhibition entry in [1] is “inactive”. The compound further returned a half-inhibitory concentration (IC50) in [2] of 41.1 µM.
With `Oc1ccc2ncc3cc4c(cc3c2c1)OCO4`, in [1], the inhibition entry is “inactive”. This compound displayed an IC50 in assay [2] of 17.3 µM.
On to `COc1ccc2c(c1)c1ccccc1c[n+]2C`, for which the inhibition entry in assay [9], in assay [10] and in assay [5] was “Active” in each case. In assay [2], this compound came in with an IC50 of 4 µM.
`c1ccc2c(c1)ncc1cc3c(cc12)OCO3` [TRISPHAERIDINE]: the inhibition result in [1] is “inactive”. The same compound gave an IC50 in assay [2] of 12 µM.
Taken in the same sequence, the figures for `COc1ccc2cnc3ccc(O)cc3c2c1` were “inactive” and 40.6 µM.
For `COc1ccc2ncc3cc4c(cc3c2c1)OCO4`, the inhibition result in assay [1] is “inactive”. The same compound gave an IC50 in [2] of 12.1 µM.

The values above are taken from ChEMBL document CHEMBL2321857, “Synthesis, topoisomerase-targeting activity and growth inhibition of lycobetaine analogs” (Bioorg Med Chem, 2013).
